Laboratory results: ChEMBL document CHEMBL1127689, “Novel 4-(aryloxy)tetrahydropyridine analogs of MPTP as monoamine oxidase A and B substrates” (J Med Chem, 1994)

What was measured:
[1] = biological target: T1, Amine oxidase [flavin-containing] B (Bos taurus, UniProt P56560); experiment: Ratio of turnover to Km for bovine MAO-B; conditions: cattle
T1 sequence (P56560 whole entry): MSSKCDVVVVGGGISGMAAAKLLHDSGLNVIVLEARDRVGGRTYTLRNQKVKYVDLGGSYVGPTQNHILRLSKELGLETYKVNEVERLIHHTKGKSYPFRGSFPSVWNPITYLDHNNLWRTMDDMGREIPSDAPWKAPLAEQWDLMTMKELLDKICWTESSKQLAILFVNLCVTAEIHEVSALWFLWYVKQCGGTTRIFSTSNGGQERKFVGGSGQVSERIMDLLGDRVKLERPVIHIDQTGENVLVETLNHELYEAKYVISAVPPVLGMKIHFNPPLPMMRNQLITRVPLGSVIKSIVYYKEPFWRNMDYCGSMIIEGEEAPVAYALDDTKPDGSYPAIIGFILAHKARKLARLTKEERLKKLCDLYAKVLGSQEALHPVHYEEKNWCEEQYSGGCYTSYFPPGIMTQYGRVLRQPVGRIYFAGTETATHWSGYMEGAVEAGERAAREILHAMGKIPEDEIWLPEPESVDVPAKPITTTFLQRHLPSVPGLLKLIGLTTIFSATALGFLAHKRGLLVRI
Procedure, shortened: (§1)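 Bovine liver mitochondrial MAO-B, partially purified, at 0.087 μM. Four substrate concentrations were used, from 500–62.5 μM solutions in 100 mM sodium phosphate, pH 7.4. Each was equilibrated 1 min at 37 °C before enzyme was added. Amino enone formation was read at 324 nm every 3 s for 2 min, in duplicate. Km and TN came from Lineweaver-Burk double-reciprocal plots of initial rates.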

[2] = biological target: T2, Amine oxidase [flavin-containing] A (Homo sapiens, UniProt P21397); experiment: Turnover number (TN) for human mono-amine oxidase MAO-A
T2 sequence (P21397 whole entry): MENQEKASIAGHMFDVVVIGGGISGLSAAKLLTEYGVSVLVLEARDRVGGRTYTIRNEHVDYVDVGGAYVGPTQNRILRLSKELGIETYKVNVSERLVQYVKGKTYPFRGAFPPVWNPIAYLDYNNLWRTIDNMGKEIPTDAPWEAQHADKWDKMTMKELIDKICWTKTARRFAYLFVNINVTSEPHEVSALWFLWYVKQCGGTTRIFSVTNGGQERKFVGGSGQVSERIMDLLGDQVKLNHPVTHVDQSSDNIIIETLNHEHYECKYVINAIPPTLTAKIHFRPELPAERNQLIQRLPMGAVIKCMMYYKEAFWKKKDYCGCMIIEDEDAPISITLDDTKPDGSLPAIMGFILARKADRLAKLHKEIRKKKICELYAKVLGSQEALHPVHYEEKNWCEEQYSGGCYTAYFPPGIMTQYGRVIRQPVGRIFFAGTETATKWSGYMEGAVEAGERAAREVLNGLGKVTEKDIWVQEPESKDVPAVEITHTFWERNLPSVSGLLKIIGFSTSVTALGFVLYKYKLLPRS
Procedure, shortened: (§2)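 MAO-A preparation was diluted 1:4 in 20 mM phosphate, pH 7.4, with 20% w/v glycerol and used at 0.17 μM. Four substrate concentrations were used, from 500–62.5 μM solutions in 100 mM sodium phosphate, pH 7.4, after 1 min at 37 °C. Initial rates were taken from the 324 nm amino enone absorbance, read every 3 s for 2 min, in duplicate. Km and TN came from double-reciprocal plots.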

[3] = biological target: T1, Amine oxidase [flavin-containing] B; experiment: Turnover number (TN) for bovine mono-amine oxidase B MAO-B; conditions: cattle; procedure, shortened: as §1
[4] = biological target: T2, Amine oxidase [flavin-containing] A; experiment: Ratio of turnover to Km for human MAO-A; procedure, shortened: as §2
[5] = biological target: T2, Amine oxidase [flavin-containing] A; experiment: Oxidation by human mono-amine oxidase MAO-A; procedure, shortened: as §2
[6] = biological target: T3, MAO-B (Bos taurus, UniProt P56560); experiment: (§3) Oxidation by bovine mono-amine oxidase B MAO-B; conditions: cattle, bovine monoamine oxidase B (MAO-B) enzyme; procedure, shortened: as §1
T3 sequence (P56560 whole entry): T1 sequence (P56560 whole entry)

[7] = biological target: T1, Amine oxidase [flavin-containing] B; experiment: as §3; conditions: cattle; procedure, shortened: as §1

Ratio [1]	TN [2]	TN [3]	Ratio [4]	Km [5] [µM]	Km [6] [µM]	Km [7] [µM]	Compound
310	121 M min-1 M-1	276 M min-1 M-1	3340	36	–	–	CN1CC=C(Cc2ccc3ccccc3c2)CC1
1214	207 M min-1 M-1	333 M min-1 M-1	2685	–	–	–	CN1CC=C(Oc2ccc3ccccc3c2)CC1
4151	130 M min-1 M-1	241 M min-1 M-1	2359	–	–	–	CN1CC=C(Oc2ccccc2)CC1
–	59 M min-1 M-1	> 200 M min-1 M-1	212	–	> 1000	–	CN1CC=C(Oc2cc3ccccc3c3ccccc23)CC1
363	173 M min-1 M-1	103 M min-1 M-1	1710	–	–	–	CN1CC=C(Oc2ccc(-c3ccccc3)cc2)CC1
–	365 M min-1 M-1	> 53 M min-1 M-1	759	–	–	–	CN1CC=C(Cc2cc3ccccc3c3ccccc23)CC1
565	227 M min-1 M-1	81 M min-1 M-1	1567	–	–	–	CN1CC=C(Oc2cccc3ccccc23)CC1
105	433 M min-1 M-1	89 M min-1 M-1	2590	167	–	847	CN1CC=C(Cc2cccc3ccccc23)CC1

Continued, compound first:

Compound	Ratio [1]	TN [2]	TN [3]	Ratio [4]	Km [5] [µM]	Km [6] [µM]	Km [7] [µM]
CN1CC=C(Oc2ccc(C(C)(C)C)cc2)CC1	395	111 M min-1 M-1	22 M min-1 M-1	855	–	–	–
CCCCc1ccc(OC2=CCN(C)CC2)cc1	1090	85 M min-1 M-1	92 M min-1 M-1	1676	–	–	–
NCCC(=O)c1ccccc1N [KYNURAMINE]	–	146 M min-1 M-1	–	860	170	–	–
CN1CC=C(c2ccccc2)CC1	523	20 M min-1 M-1	204 M min-1 M-1	143	–	–	–
CN1CC=C(Oc2ccc(Cl)cc2Cl)CC1	1334	95 M min-1 M-1	223 M min-1 M-1	3290	–	–	–
CN1CC=C(Cc2ccccc2)CC1	1250	9 M min-1 M-1	193 M min-1 M-1	139	66	–	154
NCc1ccccc1 [BENZYLAMINE]	963	–	283 M min-1 M-1	–	–	–	290
